These results are taken from ChEMBL document CHEMBL1152541, “Staurosporine tethered peptide ligands that target cAMP-dependent protein kinase (PKA): optimization and selectivity profiling” (Bioorg Med Chem, 2009).

*1 amine or outer side, *2 acyl side, *3 side chain or, on linkers, in order; H or OH if unused. Where a SMILES comes first, the peptide text is derived from it. Bridges are numbered along the chain shown (N, C = ends). [ ]: non-standard residue; d: D form. The star is where a group is joined. Staurosporine = CO[C@@H]1[C@H](N(C)*)C[C@H]2O[C@]1(C)n1c3ccccc3c3c4c(c5c6ccccc6n2c5c31)C(=O)NC4; Suc = O=C(CCC(=O)[*:2])[*:1]; Dap = NC[C@H](N)C(=O)O; βAla = NCCC(=O)O

In assay [1] the test system is Tyrosine-protein kinase ABL1 (Homo sapiens), P00519 [E255K]. Briefly: Binding affinity to human ABL1 E255K mutant at 500 nM by cell-based competition binding assay relative to control in presence of DTT. The method in brief:
(§1)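 Kinase binding profiling ran on a commercial (Ambit) competitive binding screen against a panel of 90 kinases. The screen used reducing conditions with 7.5 mM DTT. To withstand the DTT, the bivalent ligand was tested as its amide isostere, with the disulfide replaced. A staurosporine derivative carrying a 3 β-alanine linker was run as the reference compound.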

The target of assay [2] is Mitogen-activated protein kinase kinase kinase 9 (Homo sapiens) (UniProt P80192). Briefly: Binding affinity to human MLK1 at 500 nM by cell-based competition binding assay relative to control in presence of DTT.
Mitogen-activated protein kinase kinase kinase 9 (Homo sapiens), sequence (P80192 whole entry, looked up, canonical isoform): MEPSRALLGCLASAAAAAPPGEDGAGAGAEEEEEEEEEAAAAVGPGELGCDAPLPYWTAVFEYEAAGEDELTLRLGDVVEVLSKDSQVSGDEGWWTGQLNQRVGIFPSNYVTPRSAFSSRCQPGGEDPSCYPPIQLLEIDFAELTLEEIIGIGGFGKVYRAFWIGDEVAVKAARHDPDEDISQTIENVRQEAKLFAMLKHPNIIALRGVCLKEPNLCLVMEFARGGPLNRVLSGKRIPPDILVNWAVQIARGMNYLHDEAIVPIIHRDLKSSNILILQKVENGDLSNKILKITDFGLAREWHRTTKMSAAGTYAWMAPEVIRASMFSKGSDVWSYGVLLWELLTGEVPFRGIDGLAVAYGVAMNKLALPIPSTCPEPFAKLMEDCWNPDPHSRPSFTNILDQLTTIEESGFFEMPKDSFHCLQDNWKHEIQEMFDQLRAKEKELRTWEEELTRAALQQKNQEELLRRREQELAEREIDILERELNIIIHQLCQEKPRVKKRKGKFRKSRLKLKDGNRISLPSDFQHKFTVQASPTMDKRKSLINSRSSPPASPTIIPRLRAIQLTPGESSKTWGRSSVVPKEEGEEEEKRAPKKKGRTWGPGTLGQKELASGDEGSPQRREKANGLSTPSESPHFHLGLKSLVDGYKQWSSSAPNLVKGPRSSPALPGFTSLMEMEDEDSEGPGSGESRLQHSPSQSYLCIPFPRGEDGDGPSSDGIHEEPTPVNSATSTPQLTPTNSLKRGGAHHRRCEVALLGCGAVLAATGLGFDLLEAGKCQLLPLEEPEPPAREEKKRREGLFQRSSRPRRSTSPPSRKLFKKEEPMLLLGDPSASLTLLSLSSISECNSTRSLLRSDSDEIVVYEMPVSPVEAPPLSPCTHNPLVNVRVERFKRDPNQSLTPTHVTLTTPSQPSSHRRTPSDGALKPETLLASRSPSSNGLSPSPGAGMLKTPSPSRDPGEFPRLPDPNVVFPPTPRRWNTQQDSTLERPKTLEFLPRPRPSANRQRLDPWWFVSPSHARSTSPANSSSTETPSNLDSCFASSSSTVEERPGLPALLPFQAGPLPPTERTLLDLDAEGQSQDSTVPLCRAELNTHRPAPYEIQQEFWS
Assay [3] addresses Phosphatidylinositol 4,5-bisphosphate 3-kinase catalytic subunit alpha isoform (Homo sapiens) (UniProt P42336). Briefly: Binding affinity to human PIK3Calpha at 500 nM by cell-based competition binding assay relative to control in presence of DTT.
The target of assay [4] is Macrophage colony-stimulating factor 1 receptor (Homo sapiens) (UniProt P07333). The experiment in a line: Binding affinity to human CSF1R at 500 nM by cell-based competition binding assay relative to control in presence of DTT. The method in brief:
(§2)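 Commercial (Ambit) competitive kinase-binding panel of 90 kinases measured the binding profile. Run under reducing conditions of 7.5 mM DTT. Binding is expressed relative to control.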

Assay [5] addresses MAP kinase-interacting serine/threonine-protein kinase 1 (Homo sapiens) (UniProt Q9BUB5). The experiment in a line: Binding affinity to human MKNK1 at 500 nM by cell-based competition binding assay relative to control in presence of DTT.
The nature of assay [6]: Ratio of compound IC50 to bivalent ligand 1 IC50 for PKA.
The target in assay [7] is Cyclin-dependent kinase 7 (Homo sapiens) (UniProt P50613). Briefly: Binding affinity to human CDK7 at 200 nM by cell-based competition binding assay relative to control in presence of DTT. The method in brief:
as §1

Assay [8] has as its target Receptor-type tyrosine-protein kinase FLT3 (Homo sapiens) (UniProt P36888). Briefly: Binding affinity to human FLT3 at 200 nM by cell-based competition binding assay relative to control in presence of DTT. In short, it runs like this: as §2
Assay [9] addresses MAP kinase-activated protein kinase 2 (Homo sapiens) (UniProt P49137). Briefly: Binding affinity to human MAPKAPK2 at 200 nM by cell-based competition binding assay relative to control in presence of DTT. The method in brief: (§3)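 Competition binding screen (Ambit) across a panel of 90 kinases, scoring test ligand displacement of each kinase's binding relative to control. The screen ran under reducing conditions with 7.5 mM DTT.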

In assay [10] the target is Mitogen-activated protein kinase kinase kinase 4 (Homo sapiens) (UniProt Q9Y6R4). Briefly: Binding affinity to human MAP3K4 at 200 nM by cell-based competition binding assay relative to control in presence of DTT. The method in brief: as §3
Mitogen-activated protein kinase kinase kinase 4 (Homo sapiens), sequence (Q9Y6R4 whole entry): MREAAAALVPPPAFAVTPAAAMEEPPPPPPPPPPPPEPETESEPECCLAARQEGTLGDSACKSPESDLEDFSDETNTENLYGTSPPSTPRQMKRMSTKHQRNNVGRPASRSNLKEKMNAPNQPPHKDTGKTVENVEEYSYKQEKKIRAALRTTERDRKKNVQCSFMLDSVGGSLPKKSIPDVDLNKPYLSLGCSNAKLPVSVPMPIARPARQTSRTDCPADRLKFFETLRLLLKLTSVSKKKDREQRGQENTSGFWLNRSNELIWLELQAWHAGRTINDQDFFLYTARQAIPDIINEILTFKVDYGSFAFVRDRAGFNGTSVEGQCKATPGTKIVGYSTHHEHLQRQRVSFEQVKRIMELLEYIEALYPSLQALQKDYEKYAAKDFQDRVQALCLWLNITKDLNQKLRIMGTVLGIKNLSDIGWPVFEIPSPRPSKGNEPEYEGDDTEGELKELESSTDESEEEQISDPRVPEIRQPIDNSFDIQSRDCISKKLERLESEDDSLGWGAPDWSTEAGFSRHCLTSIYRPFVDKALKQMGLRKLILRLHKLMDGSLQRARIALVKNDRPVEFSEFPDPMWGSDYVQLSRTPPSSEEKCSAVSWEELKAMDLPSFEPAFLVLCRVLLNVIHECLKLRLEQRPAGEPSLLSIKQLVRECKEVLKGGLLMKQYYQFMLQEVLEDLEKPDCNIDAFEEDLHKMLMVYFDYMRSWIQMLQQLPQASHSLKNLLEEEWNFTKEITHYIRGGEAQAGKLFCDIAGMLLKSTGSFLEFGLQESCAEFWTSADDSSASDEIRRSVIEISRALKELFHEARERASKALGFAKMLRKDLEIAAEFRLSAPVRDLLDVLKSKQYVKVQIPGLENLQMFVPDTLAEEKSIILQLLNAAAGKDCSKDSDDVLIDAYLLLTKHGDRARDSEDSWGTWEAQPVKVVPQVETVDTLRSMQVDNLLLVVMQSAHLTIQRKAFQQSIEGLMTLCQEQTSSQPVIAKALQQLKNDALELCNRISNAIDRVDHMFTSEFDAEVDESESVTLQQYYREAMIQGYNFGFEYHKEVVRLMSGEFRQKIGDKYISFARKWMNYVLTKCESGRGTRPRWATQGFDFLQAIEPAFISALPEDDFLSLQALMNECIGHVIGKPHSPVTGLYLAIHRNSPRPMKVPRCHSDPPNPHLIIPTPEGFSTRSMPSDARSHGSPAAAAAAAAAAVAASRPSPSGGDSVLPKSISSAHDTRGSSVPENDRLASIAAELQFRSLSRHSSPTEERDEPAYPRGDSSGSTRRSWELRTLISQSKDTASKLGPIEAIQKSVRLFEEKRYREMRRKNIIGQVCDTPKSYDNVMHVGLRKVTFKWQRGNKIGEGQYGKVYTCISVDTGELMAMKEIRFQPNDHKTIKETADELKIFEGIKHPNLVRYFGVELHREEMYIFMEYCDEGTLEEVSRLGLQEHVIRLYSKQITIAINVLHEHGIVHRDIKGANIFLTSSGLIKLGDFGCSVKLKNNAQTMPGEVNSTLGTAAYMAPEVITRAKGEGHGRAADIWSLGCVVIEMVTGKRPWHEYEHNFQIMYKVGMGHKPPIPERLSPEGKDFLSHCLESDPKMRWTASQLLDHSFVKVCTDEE
In assay [11] the target is Cyclin-dependent kinase 9 (Homo sapiens) (UniProt P50750). The experiment in a line: Binding affinity to human CDK9 at 200 nM by cell-based competition binding assay relative to control in presence of DTT. In short, it runs like this:
as §2

For assay [12], the target named is Mast/stem cell growth factor receptor Kit (Homo sapiens) (UniProt P10721). Briefly: Binding affinity to human KIT at 200 nM by cell-based competition binding assay relative to control in presence of DTT. In short, it runs like this: as §3
Mast/stem cell growth factor receptor Kit (Homo sapiens), sequence (P10721 whole entry): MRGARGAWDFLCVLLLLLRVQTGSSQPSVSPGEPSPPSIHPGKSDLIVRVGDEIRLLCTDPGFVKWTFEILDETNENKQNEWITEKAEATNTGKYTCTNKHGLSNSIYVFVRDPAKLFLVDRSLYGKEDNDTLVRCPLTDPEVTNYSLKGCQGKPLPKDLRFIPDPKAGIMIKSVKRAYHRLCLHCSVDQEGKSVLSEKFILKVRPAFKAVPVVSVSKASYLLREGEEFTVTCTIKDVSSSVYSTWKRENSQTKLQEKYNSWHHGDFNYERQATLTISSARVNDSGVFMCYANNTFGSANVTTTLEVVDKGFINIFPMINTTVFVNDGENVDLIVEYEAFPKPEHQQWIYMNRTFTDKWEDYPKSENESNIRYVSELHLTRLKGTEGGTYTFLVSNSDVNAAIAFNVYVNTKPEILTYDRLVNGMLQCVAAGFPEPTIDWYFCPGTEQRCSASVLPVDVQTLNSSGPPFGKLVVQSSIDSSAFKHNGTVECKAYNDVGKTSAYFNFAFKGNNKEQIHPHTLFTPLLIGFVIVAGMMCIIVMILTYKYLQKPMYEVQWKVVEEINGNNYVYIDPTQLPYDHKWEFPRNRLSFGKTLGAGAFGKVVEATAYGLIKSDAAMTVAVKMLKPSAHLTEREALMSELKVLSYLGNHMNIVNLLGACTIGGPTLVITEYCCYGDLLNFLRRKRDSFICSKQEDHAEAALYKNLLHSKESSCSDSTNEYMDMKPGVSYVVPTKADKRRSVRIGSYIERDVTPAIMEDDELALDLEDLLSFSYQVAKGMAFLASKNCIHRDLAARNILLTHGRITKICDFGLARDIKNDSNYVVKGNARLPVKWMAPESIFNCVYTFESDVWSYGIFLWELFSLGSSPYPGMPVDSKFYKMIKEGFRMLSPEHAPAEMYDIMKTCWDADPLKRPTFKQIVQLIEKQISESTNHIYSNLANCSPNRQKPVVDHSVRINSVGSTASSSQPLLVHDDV
Assay [13] has as its target T1, Testis-specific serine/threonine-protein kinase 1 (Homo sapiens) (UniProt Q9BXA7).
T1 sequence (whole entry): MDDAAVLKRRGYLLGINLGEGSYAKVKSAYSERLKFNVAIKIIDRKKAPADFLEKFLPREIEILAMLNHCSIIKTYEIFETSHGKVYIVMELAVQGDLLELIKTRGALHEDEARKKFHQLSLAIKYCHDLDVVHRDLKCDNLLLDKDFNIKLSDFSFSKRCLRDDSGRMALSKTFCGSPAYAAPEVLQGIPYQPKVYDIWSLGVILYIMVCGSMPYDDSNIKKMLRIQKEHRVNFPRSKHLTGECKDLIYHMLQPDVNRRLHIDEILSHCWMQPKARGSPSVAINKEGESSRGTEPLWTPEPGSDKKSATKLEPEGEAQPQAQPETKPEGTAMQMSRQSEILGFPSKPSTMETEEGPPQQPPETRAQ
Briefly: Binding affinity to human TSSK1 at 50 nM by cell-based competition binding assay relative to control in presence of DTT.

Assay [14] concerns the target RAC-beta serine/threonine-protein kinase (Homo sapiens) (UniProt P31751). Briefly: Binding affinity to human AKT2 at 50 nM by cell-based competition binding assay relative to control in presence of DTT. In short, it runs like this: as §1
In assay [15] the target is Mitogen-activated protein kinase kinase kinase 4 (Homo sapiens) (UniProt Q9Y6R4). Briefly: Binding affinity to human MAP3K4 at 50 nM by cell-based competition binding assay relative to control in presence of DTT. In short, it runs like this:
as §3

Assay [16] addresses Cyclin-dependent kinase 2 (Homo sapiens) (UniProt P24941). Briefly: Binding affinity to human CDK2 at 50 nM by cell-based competition binding assay relative to control in presence of DTT. In short, it runs like this:
as §1

The target of assay [17] is Serine/threonine-protein kinase PLK1 (Homo sapiens) (UniProt P53350). The experiment in a line: Binding affinity to human PLK1 at 50 nM by cell-based competition binding assay relative to control in presence of DTT.
The target of assay [18] is T2, Protein kinase C epsilon type (Homo sapiens) (UniProt Q02156).
T2 sequence (whole entry): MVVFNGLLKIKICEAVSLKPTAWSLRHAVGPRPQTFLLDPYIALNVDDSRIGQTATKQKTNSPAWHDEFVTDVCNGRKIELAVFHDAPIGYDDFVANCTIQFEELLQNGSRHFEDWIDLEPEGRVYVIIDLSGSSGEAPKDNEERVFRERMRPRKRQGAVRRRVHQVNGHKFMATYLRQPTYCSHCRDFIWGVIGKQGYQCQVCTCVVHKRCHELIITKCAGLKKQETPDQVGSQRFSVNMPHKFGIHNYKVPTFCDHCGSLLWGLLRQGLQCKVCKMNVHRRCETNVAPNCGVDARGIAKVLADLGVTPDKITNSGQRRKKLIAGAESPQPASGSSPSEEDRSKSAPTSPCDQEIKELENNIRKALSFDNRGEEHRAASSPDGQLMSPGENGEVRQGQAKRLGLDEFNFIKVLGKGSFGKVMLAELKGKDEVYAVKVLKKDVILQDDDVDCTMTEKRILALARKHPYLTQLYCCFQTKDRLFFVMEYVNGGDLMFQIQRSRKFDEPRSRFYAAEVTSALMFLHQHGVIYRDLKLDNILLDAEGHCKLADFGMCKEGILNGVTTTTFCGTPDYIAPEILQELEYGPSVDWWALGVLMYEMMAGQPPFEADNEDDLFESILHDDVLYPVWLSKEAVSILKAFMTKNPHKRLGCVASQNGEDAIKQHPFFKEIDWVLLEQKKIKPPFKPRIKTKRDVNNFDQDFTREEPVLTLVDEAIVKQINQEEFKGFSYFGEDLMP
Briefly: Binding affinity to human PRKCepsilon at 50 nM by cell-based competition binding assay relative to control in presence of DTT.

Assay [19] deals with Atypical kinase COQ8A, mitochondrial (Homo sapiens) (UniProt Q8NI60). Briefly: Binding affinity to human ADCK3 at 50 nM by cell-based competition binding assay relative to control in presence of DTT. In short, it runs like this:
as §1

Cyclin-dependent kinase 7 (Homo sapiens), sequence (P50613 whole entry): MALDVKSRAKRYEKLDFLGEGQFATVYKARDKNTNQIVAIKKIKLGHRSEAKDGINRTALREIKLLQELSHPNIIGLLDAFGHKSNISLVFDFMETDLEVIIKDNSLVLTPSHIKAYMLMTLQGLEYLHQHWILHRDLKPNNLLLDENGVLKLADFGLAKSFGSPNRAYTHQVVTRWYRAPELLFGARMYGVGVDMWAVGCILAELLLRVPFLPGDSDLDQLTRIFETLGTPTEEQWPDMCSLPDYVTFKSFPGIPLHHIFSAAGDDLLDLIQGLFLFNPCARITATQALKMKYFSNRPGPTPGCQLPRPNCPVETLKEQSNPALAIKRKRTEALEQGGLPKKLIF
RAC-beta serine/threonine-protein kinase (Homo sapiens), sequence (P31751 whole entry): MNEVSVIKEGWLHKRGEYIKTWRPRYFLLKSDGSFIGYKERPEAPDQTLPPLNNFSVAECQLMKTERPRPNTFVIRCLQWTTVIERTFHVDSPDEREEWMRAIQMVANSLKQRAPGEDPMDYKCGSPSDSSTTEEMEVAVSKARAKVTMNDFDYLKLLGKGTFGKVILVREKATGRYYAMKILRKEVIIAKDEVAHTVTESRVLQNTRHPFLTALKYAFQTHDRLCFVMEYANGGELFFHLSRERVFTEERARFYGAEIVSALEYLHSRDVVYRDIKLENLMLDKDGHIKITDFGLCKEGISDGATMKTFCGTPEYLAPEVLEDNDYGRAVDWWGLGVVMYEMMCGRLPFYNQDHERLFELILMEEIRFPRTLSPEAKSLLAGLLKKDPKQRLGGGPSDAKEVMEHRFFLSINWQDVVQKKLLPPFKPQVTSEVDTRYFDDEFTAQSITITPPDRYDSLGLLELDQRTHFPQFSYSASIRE
Atypical kinase COQ8A, mitochondrial (Homo sapiens), sequence (Q8NI60 163-647 limits assumed): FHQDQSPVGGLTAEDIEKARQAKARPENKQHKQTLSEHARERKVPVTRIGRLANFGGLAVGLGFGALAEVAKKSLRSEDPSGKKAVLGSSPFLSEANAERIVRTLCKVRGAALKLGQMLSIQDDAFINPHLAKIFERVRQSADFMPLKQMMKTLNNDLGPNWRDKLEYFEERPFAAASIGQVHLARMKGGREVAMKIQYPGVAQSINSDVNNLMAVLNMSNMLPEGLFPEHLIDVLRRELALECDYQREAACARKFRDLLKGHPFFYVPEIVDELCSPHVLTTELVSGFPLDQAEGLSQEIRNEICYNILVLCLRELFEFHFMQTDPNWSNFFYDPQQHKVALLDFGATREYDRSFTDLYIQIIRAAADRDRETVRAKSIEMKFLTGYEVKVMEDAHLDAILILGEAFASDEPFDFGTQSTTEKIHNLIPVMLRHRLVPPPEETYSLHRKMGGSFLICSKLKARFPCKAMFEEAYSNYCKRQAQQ

Consider `CO[C@@H]1[C@H](N(C)C(=O)CCC(=O)NCCC(=O)NCCC(=O)NCCC(N)=O)C[C@H]2O[C@]1(C)n1c3ccccc3c3c4c(c5c6ccccc6n2c5c31)C(=O)NC4`, for which the Activity came out at 92% in assay [1]; 0.55% in [2]; 100% in assay [3]; 22% in assay [4]; 82% in assay [5]. The Ratio IC50 in assay [6] was > 60.
`CO[C@@H]1[C@H](N(C)C(=O)CCC(=O)NCCC(=O)NCCC(=O)NCCC(=O)NCCC(=O)NCCC(=O)NCCC(=O)NCCC(=O)N[C@H]2CSSC[C@@H](C(=O)NCC(N)=O)NC(=O)CNC(=O)[C@H](Cc3ccccc3)NC(=O)[C@H](C(C)C)NC(=O)[C@H](CCCNC(=N)N)NC(=O)[C@H](Cc3ccccc3)NC(=O)[C@H](C(C)C)NC2=O)C[C@H]2O[C@]1(C)n1c3ccccc3c3c4c(c5c6ccccc6n2c5c31)C(=O)NC4` ({Staurosporine-Suc-βAla-βAla-βAla-βAla-βAla-βAla-βAla}-CVFRVFGCG-NH2; disulfide 1-8): the Activity in [7] was determined as 74%; in assay [8], 1%; in assay [9], 100%; in assay [10], 94%; in assay [11], 100%; in assay [12], 39%.
In the case of `CO[C@@H]1[C@H](N(C)C(=O)CCC(=O)NCCC(=O)NCCC(=O)NCCC(=O)NCCC(=O)NCCC(=O)NCCC(=O)NCCC(=O)N[C@H]2CNC(=O)C[C@@H](C(N)=O)NC(=O)CNC(=O)[C@H](Cc3ccccc3)NC(=O)[C@H](C(C)C)NC(=O)[C@H](CCCNC(=N)N)NC(=O)[C@H](Cc3ccccc3)NC(=O)[C@H](C(C)C)NC2=O)C[C@H]2O[C@]1(C)n1c3ccccc3c3c4c(c5c6ccccc6n2c5c31)C(=O)NC4` ({Staurosporine-Suc-βAla-βAla-βAla-βAla-βAla-βAla-βAla}-[Dap]VFRVFGD-NH2; lactam 1-8), the Activity in assay [13] came out at 100%; in assay [14], 100%; in assay [15], 96%; in assay [16], 100%; in [17] it was 100%; in assay [18], 0%. The Activity in assay [19] stood at 91%.
